The source made the active and inactive calls. No cut-off for these calls is given here.
What was measured:
Escherichia coli = test: Antimicrobial activity against Escherichia coli ATCC 14169 at 25 ug/ml by agar diffusion method; assay type: functional; details: for zone of inhibition at 25 µg/mL: read-out: DIZ
In short: (§1)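 Agar diffusion on Mueller-Hinton agar. Bacterial strains came from the NODCAR Microbiology laboratory culture collection. Ampicillin was the reference standard.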

Bacillus pumilus = test: Antimicrobial activity against Bacillus pumilus ATCC 14884 at 25 ug/ml by agar diffusion method; assay type: functional; details: for zone of inhibition at 25 µg/mL: read-out: DIZ; in short: as §1
Bacillus subtilis = test: Antimicrobial activity against Bacillus subtilis ATCC 6633 at 25 ug/ml by agar diffusion method; assay type: functional; details: for zone of inhibition at 25 µg/mL: read-out: DIZ; in short: as §1
Candida albicans = test: Antifungal activity against Candida albicans ATCC 10231 at 25 ug/ml by agar diffusion method; assay type: functional; details: for zone of inhibition at 25 µg/mL: read-out: DIZ
In short: (§2)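 Agar diffusion on Sabouraud's agar. Fungal strains came from the NODCAR Microbiology laboratory culture collection. Mycostatine was the reference standard.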

Staphylococcus aureus = test: Antimicrobial activity against Staphylococcus aureus ATCC 29737 at 25 ug/ml by agar diffusion method; assay type: functional; details: for zone of inhibition at 25 µg/mL: read-out: DIZ; in short: as §1
[1] = tested on: Staphylococcus epidermidis; test: Antimicrobial activity against Staphylococcus epidermidis ATCC 12228 at 25 ug/ml by agar diffusion method; assay type: functional; details: for zone of inhibition at 25 µg/mL: read-out: DIZ; in short: as §1
[2] = tested on: Bordetella bronchiseptica; test: Antimicrobial activity against Bordetella bronchiseptica ATCC 4617 at 25 ug/ml by agar diffusion method; assay type: functional; details: for zone of inhibition at 25 µg/mL: read-out: DIZ; in short: as §1
Saccharomyces cerevisiae = test: Antifungal activity against Saccharomyces cerevisiae ATCC 9080 at 25 ug/ml by agar diffusion method; assay type: functional; details: for zone of inhibition at 25 µg/mL: read-out: DIZ; in short: as §2
MCF7 = test: Cytotoxicity against human MCF7 cells; assay type: functional, cell-based
In short: (§3)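 Human tumour lines were MCF-7 (breast adenocarcinoma) and HCT (described as lung carcinoma). Cytotoxicity was read by a cell viability assay, with IC50 derived from it.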

Cancer cell lines = test: Cytotoxicity against human Lung cancer cells; assay type: functional, cell-based; in short: as §3

Row | Molecule | diameter of the inhibition zone (DIZ) (Escherichia coli) | diameter of the inhibition zone (DIZ) (Bacillus pumilus) | diameter of the inhibition zone (DIZ) (Bacillus subtilis) | diameter of the inhibition zone (DIZ) (Candida albicans) | diameter of the inhibition zone (DIZ) (Staphylococcus aureus) | diameter of the inhibition zone (DIZ) [1] | diameter of the inhibition zone (DIZ) [2] | diameter of the inhibition zone (DIZ) (Saccharomyces cerevisiae) | zone of inhibition at 25 µg/mL (Staphylococcus aureus) | zone of inhibition at 25 µg/mL [1] | zone of inhibition at 25 µg/mL (Escherichia coli) | zone of inhibition at 25 µg/mL (Bacillus pumilus) | zone of inhibition at 25 µg/mL (Bacillus subtilis) | zone of inhibition at 25 µg/mL (Candida albicans) | zone of inhibition at 25 µg/mL [2] | zone of inhibition at 25 µg/mL (Saccharomyces cerevisiae) | Activity (MCF7) | Activity (Cancer cell lines) | inhibition zone (IZ) (Saccharomyces cerevisiae)
1 | CCN(CC)c1ccc2c(c1)OC(/N=C/c1ccccc1)=C(C#N)C2c1ccc(Cl)cc1 (stereo not given) | inactive | inactive | inactive | inactive | inactive | inactive | inactive | inactive |  |  |  |  |  |  |  |  |  |  | 
2 | CCOC(=O)C1=C(N)Oc2cc(N(CC)CC)ccc2C1c1ccc(F)cc1 (stereo not given) | inactive | inactive | inactive | inactive |  |  | inactive | inactive | 14 mm | 14 mm |  |  |  |  |  |  |  |  | 
3 | CCN(CC)c1ccc2c(c1)Oc1ncnc(N)c1C2c1ccc(Cl)cc1 (stereo not given) |  |  |  |  |  |  |  |  | 25 mm | 24 mm | 20 mm | 25 mm | 21 mm | 15 mm | 21 mm | 20 mm |  |  | 
4 | CCN(CC)c1ccc2c(c1)OC(/N=C/N(C)C)=C(C#N)C2c1ccc(Cl)cc1 (stereo not given) | inactive | inactive | inactive | inactive | inactive | inactive | inactive | inactive |  |  |  |  |  |  |  |  |  |  | 
5 | CCN(CC)c1ccc2c(c1)Oc1ncn(N)c(=N)c1C2c1ccc(Br)cc1 (stereo not given) |  |  |  |  |  |  |  |  | 24 mm | 22 mm | 16 mm | 25 mm | 15 mm | 15 mm | 21 mm | 22 mm |  |  | 
6 | CCN(CC)c1ccc2c(c1)OC(N)=C(C#N)C2c1ccc(F)cc1 (stereo not given) | inactive | inactive | inactive | inactive | inactive | inactive | inactive | inactive |  |  |  |  |  |  |  |  | Not toxic | Not toxic | 
7 | NYSTATIN |  |  |  |  |  |  |  |  |  |  |  |  |  |  |  |  |  |  | 24 mm
8 | CCN(CC)c1ccc2c(c1)OC(N(C(C)=O)C(C)=O)=C(C#N)C2c1ccc(Cl)cc1 (stereo not given) | inactive | inactive | inactive | inactive | inactive | inactive | inactive | inactive |  |  |  |  |  |  |  |  |  |  | 
9 | CCOC(=O)C1=C(N)Oc2cc(N(CC)CC)ccc2C1c1ccc(Br)cc1 (stereo not given) | inactive | inactive | inactive | inactive | inactive | inactive | inactive | inactive |  |  |  |  |  |  |  |  | Not toxic | Not toxic | 
10 | CCN(CC)c1ccc2c(-c3ccc(F)cc3)c(C#N)c(=O)oc2c1 | inactive | inactive | inactive | inactive |  |  | inactive | inactive | 13 mm | 14 mm |  |  |  |  |  |  |  |  | 
11 | CCN(CC)c1ccc2c(c1)Oc1nc(C)[nH]c(=O)c1C2c1ccc(Cl)cc1 (stereo not given) | inactive | inactive | inactive | inactive | inactive | inactive | inactive | inactive |  |  |  |  |  |  |  |  |  |  | 
